Screens deposited in PubChem BioAssay by Johns Hopkins Ion Channel Center.
TRPC4 agonist = activators of mouse TRPC4 channel, primary screen, Fluo4 calcium, HEK293 TRPC4beta/mu-opioid cells. Fluo4 calcium fluorescence; stronger effect = higher value. 0.49% of 310,000 active. Short transient receptor potential channel 4 (Mus musculus), Q9QUQ5. B-score at 10 µM;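 active = B-score above 5 SD of library B-scores, and initial fluorescence ratio not above library mean plus 5 SD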;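 also: positive B-score marks a calcium rise read as TRPC4 activation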
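System: HEK293 cells stably co-expressing mouse TRPC4beta and mu-opioid receptor; Schedule: Fluo4 dye loading 45 min at room temperature, 110 s recording; Detection: Fluo4 fluorescence, kinetic; Evaluation: B-scored integrated calcium fluorescence ratio; Controls: buffer (low) and maximal DAMGO (high).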
TRPC4 inh = inhibitors of mouse TRPC4 channel, primary screen, Fluo4 calcium, HEK293 TRPC4beta/mu-opioid cells; DAMGO-evoked Fluo4 calcium flux; stronger effect = lower value; B-score at 10 µM; 0.39% of 300,000 active;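 active = B-score over 3 SD under the library average, no early fluorescence shift, positive overall ratio signal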
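Assay system: HEK293 cells with stable TRPC4beta plus mu-opioid receptor expression. Dosing: single dose. Measured by: Fluo4 Ca2+ flux fluorescence. Also added: DAMGO in two steps, submaximal then maximal. Read-out: B score from integrated Fluo4 fluorescence ratio.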
TRPC4 potent = positive allosteric modulators of TRPC4, primary screen, cell-based, mouse TRPC4beta, HEK293 mu-opioid, Fluo-4 calcium; B-score at 10 µM; 0.42% of 310,000 active; DAMGO EC20, Fluo-4 Ca2+ flux; stronger effect = higher value; Short transient receptor potential channel 4 (Mus musculus), Q9QUQ5; AID 2227, 2009;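 active = B-score of calcium response area above 5 SD of library B-scores, with initial fluorescence ratio within 5 SD of library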;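 also: B-score of integrated fluorescence ratio over time as area under calcium response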
Kir21 inh = inhibitors of mouse Kir2.1 inward-rectifier potassium channel. Inward rectifier potassium channel 2 (Mus musculus), P35561. HEK293-Kir2.1, FluxOR thallium flux fluorescence; stronger effect = lower value. AID 1672, 2009. 0.85% of 310,000 active. B-score at 10 µM;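 active = fluorescence ratio B-score at or below minus 3 SD of library scores, with starting-brightness B-score within 2 SD, cut at about -4.2 in these data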;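 also: channel flux triggered by added potassium and thallium sulfate stimulus; B-score of peak minus minimum fluorescence over baseline after thallium stimulus; more negative B-score means stronger Kir2.1 block with less thallium influx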
TRPC6 inh = mouse TRPC6 channel inhibitors, primary screen, cell-based, HEK293, membrane potential dye. ACh-evoked depolarization; stronger effect = lower value. B-score at 10 µM. 1.1% of 310,000 active. AID 2553, 2010;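 active = B-score under library mean minus 3 SD, initial fluorescence not abnormally high, positive integrated signal ratio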;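 also: B-score derived from integrated fluorescence ratio over the kinetic read; more negative B-score means stronger inhibition of depolarization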
Target sequence (Q61143 whole entry, looked up): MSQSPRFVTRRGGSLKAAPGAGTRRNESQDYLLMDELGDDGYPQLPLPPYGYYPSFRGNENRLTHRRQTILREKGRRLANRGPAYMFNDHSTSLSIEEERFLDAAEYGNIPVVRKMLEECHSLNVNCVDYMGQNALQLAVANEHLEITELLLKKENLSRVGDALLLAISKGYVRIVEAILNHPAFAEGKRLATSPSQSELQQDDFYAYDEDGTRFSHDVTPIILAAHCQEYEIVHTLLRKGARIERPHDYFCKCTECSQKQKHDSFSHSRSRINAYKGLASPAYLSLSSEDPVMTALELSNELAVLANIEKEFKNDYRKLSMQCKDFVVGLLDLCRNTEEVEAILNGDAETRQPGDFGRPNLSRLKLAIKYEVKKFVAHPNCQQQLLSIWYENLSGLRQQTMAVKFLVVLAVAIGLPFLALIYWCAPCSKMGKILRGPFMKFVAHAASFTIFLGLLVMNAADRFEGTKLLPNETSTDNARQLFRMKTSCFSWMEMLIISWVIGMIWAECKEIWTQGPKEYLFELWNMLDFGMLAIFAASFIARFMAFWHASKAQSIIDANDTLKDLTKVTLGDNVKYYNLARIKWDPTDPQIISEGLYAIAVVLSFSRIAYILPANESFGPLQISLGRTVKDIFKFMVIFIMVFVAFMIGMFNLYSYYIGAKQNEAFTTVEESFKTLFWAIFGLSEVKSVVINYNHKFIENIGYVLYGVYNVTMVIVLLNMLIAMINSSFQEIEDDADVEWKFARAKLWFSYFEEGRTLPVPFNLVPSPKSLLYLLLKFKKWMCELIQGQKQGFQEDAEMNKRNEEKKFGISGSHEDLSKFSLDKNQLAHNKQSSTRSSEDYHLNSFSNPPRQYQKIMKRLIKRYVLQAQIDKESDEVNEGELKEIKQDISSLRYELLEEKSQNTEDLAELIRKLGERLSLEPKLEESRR
TRPC6 activator = mouse TRPC6 channel activators, primary screen, cell-based, HEK293, membrane potential dye; HEK293-TRPC6 membrane potential dye fluorescence; stronger effect = higher value; Short transient receptor potential channel 6 (Mus musculus), Q61143; AID 2550, 2010; B-score at 10 µM; 0.13% of 310,000 active;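 active = B-score of the integrated fluorescence ratio above library mean plus 3 SD, and starting fluorescence ratio within library mean plus 5 SD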;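 also: higher score means more depolarization so channel activation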
TRPC4 sel inh 2 = second selectivity test of TRPC6 inhibitors: effect on mouse TRPC4; shares compounds with TRPC6 inh; HEK293 TRPC4/MOR, membrane potential dye fluorescence; channel activated by saturating DAMGO dose; inhibition, % at 10 µM; 42% of 920 active; AID 2776;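 active = compounds whose fluorescence signal differed from control wells by over 3 SD, either direction, in both duplicate plates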
TRPC4 spec = mouse TRPC4 modulation by TRPC6 hits, confirmation, selectivity assay for TRPC6 inhibitor project, cell-based, HEK293 TRPC4/mu-opioid, membrane potential dye | shares compounds with TRPC6 inh | 61% of 920 active | membrane potential fluorescence | activity change, negative = inhibition, % at 10 µM;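 active = rise or fall in signal beyond 3 SD of buffer-only wells in both replicate plates, either sign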;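 also: integrated kinetic ratio of fluorescence range over baseline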
HEK293 MPD ctr 2-1 = nonspecific membrane potential effects, parental HEK293, confirmation, counter-screen for TRPC6 inhibitor project, cell-based, second counter screen. 31% of 920 active. signal change vs control, % at 10 µM. shares compounds with TRPC6 inh. parental HEK293 membrane potential dye fluorescence; maximal acetylcholine challenge after compound addition;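 active = membrane potential signal moving either way by over 3 SD of the maximum-effect control, in both duplicate plates, meaning non-specific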
HEK293 MPD ctr-1 = membrane potential modulation in parental HEK293, confirmation, counter-screen for TRPC6 inhibitor project, cell-based | membrane potential signal change, % at 10 µM | 60% of 920 active | shares compounds with TRPC6 inh | AID 2780, 2010 | parental HEK293 membrane potential dye fluorescence;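 active = membrane potential signal shifting up or down by more than 3 SD of buffer-only wells, on both duplicate plates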
HEK293 MPD ctr-2 = parental HEK293 membrane potential modulation, confirmation, counter-screen for TRPC6 modulator project, cell-based | shares compounds with TRPC6 inh | membrane potential dye fluorescence | membrane potential signal change, % at 10 µM | 51% of 2,400 active;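 active = membrane potential signal moves up or down beyond 5 SD from buffer-only wells, on both duplicate plates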
HEK293 MPD ctr 2-2 = second counter-screen for TRPC6 modulators: effect in parental HEK293 cells | shares compounds with TRPC6 inh | membrane potential dye fluorescence; after compound, maximal acetylcholine stimulation | inhibition, % at 10 µM | 14% of 2,400 active;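 active = membrane potential signal drops by more than 5 SD from the mean control signal, in both duplicate plates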;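 also: plate controls were acetylcholine ECmax control wells for no effect and buffer only wells for full effect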
TRPC4 ctr mod = TRPC4 modulation by TRPC6 hit compounds, confirmation, selectivity assay for TRPC6 modulator project, cell-based, HEK293 TRPC4/mu-opioid, membrane potential dye, mouse | membrane potential fluorescence | percent change from control (negative = decrease, positive = increase), % at 10 µM | shares compounds with TRPC6 inh | 69% of 2,400 active;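 active = membrane potential signal moved up or down beyond 5 SD of buffer control wells, in both duplicate plates, actives on both sides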;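 also: plate controls were assay buffer wells for no effect and DAMGO maximal-effect wells for full effect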
TRPC4/MOR inh 2 = mouse TRPC4 off-target activity of TRPC6 modulators, second screen; AID 488928; inhibition, % at 10 µM; 55% of 2,400 active; shares compounds with TRPC6 inh; HEK293 TRPC4/mu-opioid, membrane potential dye fluorescence; stimulated with maximal-effect DAMGO;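 active = drop in membrane potential signal beyond 5 SD of the control wells in both duplicate plates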;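 also: TRPC4 counter screen for TRPC6 hits run under conditions tuned for TRPC6 not TRPC4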
TRPC6 block conf = mouse TRPC6 channel inhibitors, confirmation, HEK293 cells, membrane potential dye, duplicate. shares compounds with TRPC6 inh. ACh-evoked depolarization. inhibition, % at 10 µM. 43% of 3,300 active. AID 488960, 2010;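 active = fluorescence ratio falls more than 5 SD below the full-stimulation control mean, in both duplicate runs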;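 also: integrated fluorescence ratio of peak minus minimum over baseline after agonist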
TRPC6 act confirm = mouse TRPC6 channel activators, confirmation, HEK293 cells, membrane potential dye, duplicate; AID 488961, 2010; activation, % at 10 µM; HEK293-TRPC6 membrane potential dye fluorescence, FDSS; 11% of 2,800 active; shares compounds with TRPC6 inh;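 active = ratio signal rise beyond 5 SD above unstimulated control wells' mean, seen in both duplicate runs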;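 also: plate controls were buffer EC0 wells for no effect and acetylcholine ECmax response for full effect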
Starred values were filed as active, the others as inactive; i = inactive; . = not tested or not shown; + = active, no number. Sampled rows, rich in hits. Any-hit rate of the full collection: about 3%.

SMILES	TRPC4 agonist	TRPC4 inh	TRPC4 potent	Kir21 inh	TRPC6 inh	TRPC6 activator	HEK293 MPD ctr-2	HEK293 MPD ctr 2-2	TRPC4 ctr mod	TRPC4/MOR inh 2	TRPC6 block conf	TRPC6 act confirm	others
COC(=O)c1ccc(CN2CCN(CCC(C)C)C(CCO)C2)cc1 (stereo not drawn)	i	i	i	-0.27	-5.2*	i	99%*	i	10%*	i	i	.
COCCNc1nc2nonc2nc1N1CCC(N(C)C)C1 (stereo not drawn)	i	i	i	-0.01	-5.4*	i	i	i	i	i	i	i
CCOC(=O)C1=NN(C(=O)COc2ccccc2)C(O)(c2ccc(Cl)cc2)C1 (stereo not drawn)	i	i	i	-0.12	i	i	.	.	.	.	.	.
C=CCn1c(SCCCc2ccccc2)nc2c1c(=O)[nH]c(=O)n2C	i	i	i	0.2	i	i	.	.	.	.	.	.
Cc1ccc(-c2cc(C(=O)NCCCN3CCOCC3)c3ccccc3n2)cc1	i	i	i	-1.4	i	i	.	.	.	.	.	.
CCNC(=S)N(CCc1c(C)[nH]c2ccc(Cl)cc12)Cc1ccco1	i	i	i	-3.3	i	i	.	.	.	.	.	.
Cc1cccn2c(=O)c3cc(C(=O)NCc4cccnc4)c(=N)n(C(C)C)c3nc12	i	i	i	-1.8	-6.2*	i	i	i	i	38%*	i	i
O=C(N/C(=C\c1ccco1)C(=O)N1CCCC1CO)c1ccccc1 (stereo not drawn)	i	i	i	0.24	i	i	.	.	.	.	.	.
O=C(NCCN1C(=O)S/C(=C\c2cccs2)C1=O)c1ccc(=O)[nH]c1	i	i	i	0.81	i	i	.	.	.	.	.	.
CCN(CC)CCCCNc1ncc2cc(-c3cc(OC)cc(OC)c3)c(NC(=O)NC(C)(C)C)nc2n1	i	i	i	0.37	-5.5*	i	i	i	i	43%*	54%*	i
O=C1C(=O)N(Cc2cccnc2)C(c2cccc(Br)c2)/C1=C(/O)c1ccc2c(c1)OCO2 (stereo not drawn)	i	i	i	0.8	i	i	.	.	.	.	.	.
CN1CCN(C(=S)NC(=O)c2ccccc2Cl)CC1	i	i	i	0.95	i	i	.	.	.	.	.	.
COc1ccc(-c2cn3cccc(C)c3n2)cc1F	i	i	i	-0.69	-8*	i	.	.	.	.	i	i	TRPC4 sel inh 2=i;TRPC4 spec=i;HEK293 MPD ctr 2-1=4.5%*;HEK293 MPD ctr-1=-198%*
O=C(Nc1ccccc1Cl)N1CCCN(c2nc(-c3ccccc3)ns2)CC1	i	i	i	-0.06	-5.1*	i	i	i	i	i	i	i
CCCCc1nnc(NC(=O)C2CC(=O)N(Cc3ccccc3)C2)s1 (stereo not drawn)	i	i	i	0.84	i	i	.	.	.	.	.	.
CN(C)c1ccc2nc3ccc(=[N+](C)C)cc-3sc2c1	i	i	i	0.18	-14*	i	-224%*	132%*	-36%*	66%*	80%*	i
CCOC(=O)c1nc2cc3n(c(CC(C)C)c-2c1C)CC(C)=C3C	i	i	i	-2.3	-6.4*	i	-87%*	69%*	-20%*	54%*	49%*	i
COc1cc2c(cc1OC)-c1cc(NCc3ccccn3)nc(=O)n1CC2	i	i	i	-0.6	-5.4*	i	-196%*	i	-34%*	i	i	i
CCN(CC)CCCC(C)NC(=O)c1c(NC(=O)c2ccccc2)sc2c1CCCC2 (stereo not drawn)	i	i	i	0.65	-6.1*	i	i	i	-20%*	81%*	60%*	i
COc1cccc(NC(=O)c2ccc3nc(C)sc3c2)c1	i	i	i	2.2	i	i	.	.	.	.	.	.
